Measured values as given in ChEMBL document CHEMBL3351998, “Discovery of potent and specific dihydroisoxazole inhibitors of human transglutaminase 2” (J Med Chem, 2014).

Legend:
[1] = target: T1, Protein-glutamine gamma-glutamyltransferase K (Homo sapiens) (UniProt P22735); assay: Inhibition of human transglutaminase 1 using ((benzyloxy)carbonyl)-L-glutaminyl-L-serine peptide substrate assessed as Kinh/Ki ratio by GDH coupled assay
T1 sequence (whole entry): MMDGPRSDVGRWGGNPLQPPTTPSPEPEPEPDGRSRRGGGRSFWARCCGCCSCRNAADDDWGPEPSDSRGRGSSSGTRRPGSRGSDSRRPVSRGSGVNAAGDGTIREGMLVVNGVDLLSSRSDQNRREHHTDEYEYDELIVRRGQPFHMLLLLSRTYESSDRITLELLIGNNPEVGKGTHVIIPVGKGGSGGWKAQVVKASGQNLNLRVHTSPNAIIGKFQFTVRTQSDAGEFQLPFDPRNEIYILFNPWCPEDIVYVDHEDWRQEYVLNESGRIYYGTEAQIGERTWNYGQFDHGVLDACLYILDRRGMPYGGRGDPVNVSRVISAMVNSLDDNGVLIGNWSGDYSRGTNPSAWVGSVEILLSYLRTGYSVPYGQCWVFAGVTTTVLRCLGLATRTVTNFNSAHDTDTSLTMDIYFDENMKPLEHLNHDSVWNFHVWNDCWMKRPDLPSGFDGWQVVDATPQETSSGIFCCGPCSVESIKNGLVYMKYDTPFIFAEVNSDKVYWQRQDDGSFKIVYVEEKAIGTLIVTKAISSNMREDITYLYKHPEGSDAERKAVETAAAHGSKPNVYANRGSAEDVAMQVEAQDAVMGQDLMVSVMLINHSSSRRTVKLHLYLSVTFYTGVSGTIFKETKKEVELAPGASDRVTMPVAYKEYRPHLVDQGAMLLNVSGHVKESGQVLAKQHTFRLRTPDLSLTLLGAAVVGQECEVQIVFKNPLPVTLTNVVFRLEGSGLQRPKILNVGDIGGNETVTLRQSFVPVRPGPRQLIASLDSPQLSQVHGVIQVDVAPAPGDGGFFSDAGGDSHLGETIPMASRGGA
How it was run: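 Recombinant His-tagged human TG1 from E. coli Rosetta 2 pLysS, final ~0.37 μM, in 200 mM MOPS pH 7.2, 5 mM CaCl2, 10 mM α-ketoglutarate, 300 μM NADH, 36 U/mL GDH. Z-Gln-Ser at 20/40 mM. Inhibitors typically at 100/33.3/11.1/3.7 μM (1% DMSO), added after ≥5 min enzyme pre-equilibration. NADH loss read at 340 nm; progress curves fitted to exponential decay, kinh/Ki from irreversible model.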

[2] = target: T2, Protein-glutamine gamma-glutamyltransferase (Homo sapiens) (UniProt P21980); assay: Inhibition of human transglutaminase 2 using ((benzyloxy)carbony l)-L-glutaminylglycine peptide substrate assessed as Kinh/Ki ratio by GDH coupled assay
T2 sequence (whole entry): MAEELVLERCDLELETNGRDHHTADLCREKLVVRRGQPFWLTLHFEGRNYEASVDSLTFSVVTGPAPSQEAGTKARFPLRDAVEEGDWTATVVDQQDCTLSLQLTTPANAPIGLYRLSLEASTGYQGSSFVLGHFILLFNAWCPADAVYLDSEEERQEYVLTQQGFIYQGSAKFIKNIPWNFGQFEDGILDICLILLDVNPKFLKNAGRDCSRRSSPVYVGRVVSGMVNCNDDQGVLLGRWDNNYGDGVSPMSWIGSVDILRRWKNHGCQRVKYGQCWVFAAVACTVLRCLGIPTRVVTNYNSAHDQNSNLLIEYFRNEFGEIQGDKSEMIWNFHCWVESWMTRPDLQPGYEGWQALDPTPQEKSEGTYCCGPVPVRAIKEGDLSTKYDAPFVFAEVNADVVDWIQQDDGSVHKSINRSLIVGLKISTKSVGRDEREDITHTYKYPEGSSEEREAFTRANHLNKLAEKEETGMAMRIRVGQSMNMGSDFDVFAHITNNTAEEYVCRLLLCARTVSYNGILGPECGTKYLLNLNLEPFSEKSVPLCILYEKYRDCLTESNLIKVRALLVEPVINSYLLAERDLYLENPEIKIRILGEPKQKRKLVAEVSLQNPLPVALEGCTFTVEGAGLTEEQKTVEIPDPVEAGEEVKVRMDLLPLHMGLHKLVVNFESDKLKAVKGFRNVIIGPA
How it was run: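 Human TG2 (V224G variant) or codon-optimized murine TG2, E. coli-expressed, final ~0.34 and 0.22 μM respectively. Buffer: 200 mM MOPS pH 7.2, 5 mM CaCl2, 10 mM α-ketoglutarate, 300 μM NADH, 36 U/mL bovine GDH. Z-Gln-Gly at 10/20 mM. Inhibitors typically at 100/33.3/11.1/3.7 μM, 1% DMSO, added after ≥5 min pre-equilibration. A340 progress curves fitted to exponential decay; kinh/Ki from irreversible inhibition model.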

[3] = target: T3, Protein-glutamine gamma-glutamyltransferase E (Homo sapiens) (UniProt Q08188); assay: Inhibition of human transglutaminase 3 using ((benzyloxy)carbonyl)-L-glutaminyl-L-serine peptide substrate assessed as Kinh/Ki ratio by GDH coupled assay
T3 sequence (whole entry): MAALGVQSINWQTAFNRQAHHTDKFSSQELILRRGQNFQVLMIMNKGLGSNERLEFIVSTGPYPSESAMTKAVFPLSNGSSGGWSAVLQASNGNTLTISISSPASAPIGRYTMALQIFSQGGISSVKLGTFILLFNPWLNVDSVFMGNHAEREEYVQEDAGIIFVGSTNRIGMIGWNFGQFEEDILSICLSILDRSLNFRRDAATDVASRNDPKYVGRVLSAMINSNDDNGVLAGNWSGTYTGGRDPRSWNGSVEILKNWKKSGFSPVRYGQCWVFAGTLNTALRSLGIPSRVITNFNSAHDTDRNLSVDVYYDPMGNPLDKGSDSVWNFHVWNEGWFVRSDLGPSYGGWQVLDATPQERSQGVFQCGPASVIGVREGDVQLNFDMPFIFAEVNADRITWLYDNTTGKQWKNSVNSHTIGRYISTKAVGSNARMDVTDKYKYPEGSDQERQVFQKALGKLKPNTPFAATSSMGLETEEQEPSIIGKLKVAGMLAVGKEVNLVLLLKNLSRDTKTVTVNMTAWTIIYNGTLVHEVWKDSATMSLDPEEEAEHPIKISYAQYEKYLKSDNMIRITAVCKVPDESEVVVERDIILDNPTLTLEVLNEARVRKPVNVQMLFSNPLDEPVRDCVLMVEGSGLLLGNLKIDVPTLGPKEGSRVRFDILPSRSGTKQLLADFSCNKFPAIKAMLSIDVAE
How it was run: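 His-tagged human TG3 activated by cathepsin L (1 μg per 25 μg TG3, MES pH 6.0, 30 min), then quenched with 50 μM E64 for 10 min. Final TG3 ~0.43 μM in 200 mM MOPS pH 7.2, 5 mM CaCl2, 10 mM α-ketoglutarate, 300 μM NADH, 36 U/mL GDH. Z-Gln-Ser at 20/40 mM. Enzyme pre-equilibrated 30 min before inhibitors (typically 100/33.3/11.1/3.7 μM) were added. A340 curves fitted; kinh/Ki from irreversible model.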

| SMILES | Ratio [1] | Ratio [2] | Ratio [3] |
| --- | --- | --- | --- |
| O=C(NC[C@@H]1CC(Br)=NO1)[C@@H]1C[C@@H](OCc2ccccc2)CN1C(=O)OCc1cnc2ccccc2c1 | 5.8 | 13.8 | < 1 |
| O=C(NC[C@@H]1CC(Br)=NO1)[C@@H]1C[C@@H](O)CN1C(=O)OCc1cnc2ccccc2c1 | 4.8 | 12.5 | < 1 |
| O=C(N[C@@H]1C[C@@H](C(=O)NC[C@@H]2CC(Br)=NO2)N(C(=O)OCc2cnc3ccccc3c2)C1)c1cccnc1 | 20 | 108 | < 1 |
| O=C(N[C@@H]1C[C@@H](C(=O)NC[C@@H]2CC(Br)=NO2)N(C(=O)OCc2cnc3ccccc3c2)C1)c1ccc(O)cc1 | 31.3 | 56.4 | < 1 |
| O=C(NC[C@@H]1CC(Br)=NO1)[C@@H]1C[C@H](F)CN1C(=O)OCc1cnc2ccccc2c1 | 6 | 13.4 | < 1 |
| O=C(NC[C@@H]1CC(Br)=NO1)[C@@H]1C[C@@H](c2ccccc2)CN1C(=O)OCc1cnc2ccccc2c1 | 66.3 | 48.6 | < 1 |
| O=C(NC[C@@H]1CC(Br)=NO1)[C@@H]1C[C@@H](c2ccc(O)cc2)CN1C(=O)OCc1cnc2ccccc2c1 | 90.7 | 91.1 | < 1 |
| O=C(NC[C@@H]1CC(Br)=NO1)[C@@H]1CCCN1C(=O)OCc1cnc2ccccc2c1 | 13.2 | 16.9 | < 1 |
